Measured values of several laboratories.
Lines come from different studies, so protocols differ.
Target: Dual specificity protein kinase CLK2 (CLK2, Homo sapiens, UniProt P49760)

SMILES | observed | action | method | tested at | measurement | value
FC(F)(F)Oc1cccc(-c2cnc3ccc(-c4ccncc4)nn23)c1 | enzyme activity | inhibitor | radiometric | 1 µM | activity vs control | 0.675%
O=C(NCc1ncc(C(F)(F)F)cc1Cl)c1ccc2c(c1)C1(CCS(=O)(=O)CC1)[C@H](C1CC1)N2S(=O)(=O)c1ccc(F)cc1 | cell-free assay |  | competition with immobilised ligand | 1 µM | remaining binding | 100%
C#Cc1cccc(Nc2ncnc3cc(OCCOC)c(OCCOC)cc23)c1 | cell-free assay |  |  | 0.5 µM | remaining signal | 93.4%
CN1CCC2(CC1)NC(=O)c1c(c3ccc(Cl)c(Cl)c3n1C)C2C#N (racemic) | thermal stability |  | DSF | 10 µM | ΔTm | 1.9 °C
FC(F)c1nc2ccccc2n1-c1nc(N2CCOCC2)nc(N2CCOCC2)n1 | enzyme activity | inhibitor |  | 10 µM | remaining activity | 85%
CCCOc1ccc([C@H]2[C@H](C(=O)O)[C@@H](c3ccc4c(c3)OCO4)CN2CC(=O)Nc2c(CC)cccc2CC)cc1 | cell-free assay |  | competition with immobilised ligand | 1 µM | remaining binding | 91%
COc1cc(Nc2cnc(C#N)c(O[C@H](C)CN(C)C)n2)ncc1-c1cnn(C)c1 | enzyme activity | inhibitor | radiometric | 1 µM | remaining activity | 95%
CS(=O)(=O)Nc1cccc(-c2csc(NC(=O)CSc3nc4nccnc4c(=O)n3CCc3ccccc3)n2)c1 | enzyme activity | inhibitor |  | 10 µM | inhibition | 11%
COc1cc2ncnc(Nc3ccc(Oc4ccccc4)cc3C)c2cc1OC | enzyme activity | inhibitor |  | 1 µM | inhibition | 0%
CCN(CC)c1ccc(C2=NNC(=O)CC2C)cc1[N+](=O)[O-] (centres unmarked) | enzyme activity | inhibitor |  | 10 µM | remaining activity | 96%
COc1cc2ncnc(Nc3ccc(F)c(Cl)c3)c2cc1OCCCN1CCOCC1 | cell-free assay |  |  | 0.5 µM | remaining signal | 94.8%
CS(=O)(=O)N1CCCC(NC(=O)[C@H](CCC2CCCCC2)NC(=O)c2ccc(CNC(=O)c3cnc4ccccn34)cc2)C1 (some centres unmarked) | cell-free assay |  | competition with immobilised ligand | 0.1 µM | remaining binding | 98%
O=C(Nc1cnn(-c2csc(C(=O)NC3COC3)c2)c1)Nc1c(F)cccc1Cl | enzyme activity | inhibitor |  | 5 µM | remaining activity | 109%
O=C1Nc2ccc(Cl)cc2C1=Cc1cc(Cl)c(O)c(Cl)c1 | cell-free assay |  |  | 0.5 µM | remaining signal | 95.5%
Cn1c2c(c3ccc(Cl)c(Cl)c31)C(C#N)C1(CCCC1)NC2=O (centres unmarked) | thermal stability |  | DSF | 10 µM | ΔTm | 1.7 °C
Cn1cnc(Br)c1C1=CN(c2ncnc3[nH]cnc23)CCS1 | enzyme activity | inhibitor | radiometric | 50 nM | inhibition | 46.1%
CC(C)(C)c1nc(-c2cccc(NS(=O)(=O)c3c(F)cccc3F)c2F)c(-c2ccnc(N)n2)s1 | enzyme activity | inhibitor | radiometric | 1 µM | remaining activity | 98%
CC/C(=N\NC(=O)NCc1cccc(O)c1)c1ccc(O)c(C)c1O | enzyme activity | inhibitor |  | 0.1 µM | inhibition | 1.6%

SMILES | observed | action | method | tested at | measurement | value
COc1cc(Cl)c(C(=O)N[C@@H](CN[C@H]2CC[C@@H](N)CC2)Cc2ccc(C#N)cc2)cc1-c1ccc(CN[C@H](C)c2ccc(C)cc2)o1 | enzyme activity | inhibitor |  | 1 µM | remaining activity | 92%
COc1cc(-c2cn(C3CCc4c(F)cccc4N(CC(F)(F)F)C3=O)nn2)ccc1-n1cnc(C)c1 (centres unmarked) | cell-free assay |  | competition with immobilised ligand | 1 µM | remaining binding | 100%
Cc1ccc(NC(=O)c2ccc(CN3CCN(C)CC3)cc2)cc1Nc1nc(-c2cccnc2)cs1 | cell-free assay |  |  | 0.5 µM | remaining signal | 86%
COc1ccc2c(O[C@@H]3C[C@H]4C(=O)N[C@]5(C(=O)O)CC5/C=C\CCCCC[C@H](NC(=O)OC5CCCC5)C(=O)N4C3)cc(-c3csc(NC(=O)C(C)C)n3)nc2c1C (some centres unmarked) | cell-free assay |  | competition with immobilised ligand | 1 µM | remaining binding | 100%
CCN1CCC2(CC1)NC(=O)c1c(c3ccc(Cl)c(Cl)c3n1C)C2C#N (racemic) | thermal stability |  | DSF | 10 µM | ΔTm | 1.4 °C
COc1ccc2cc(OCC3(C(=O)O)CN(C(=O)c4ccc(F)cc4)C3)ccc2c1 | cell-free assay |  | competition with immobilised ligand | 1 µM | remaining binding | 100%
CN(C)C1CCN(CC#Cc2nn(C3CCCC3)c3nc(NCc4ccccc4)ncc23)C1 (centres unmarked) | enzyme activity | inhibitor | FRET | 0.1 µM | inhibition | 8%
Cn1c2c(c3ccc(Cl)c(Cl)c31)C(C#N)C1(CCN(C(=O)OC(C)(C)C)CC1)NC2=O (racemic) | thermal stability |  | DSF | 10 µM | ΔTm | -0.3 °C
CC(=O)Nc1c(C(C)=O)c(=O)n(C)c2nc(-c3ccc(Cl)cc3Cl)c(-c3ccc(Cl)cc3)cc12 | cell-free assay |  | competition with immobilised ligand | 1 µM | remaining binding | 100%
Cc1cnc(NC2CCOCC2)nc1-n1cnc(C(=O)NC(CN)c2cc(F)cc(Cl)c2)c1 (centres unmarked) | enzyme activity | inhibitor | radiometric | 1 µM | remaining activity | 78%
Cc1cc(NC(=O)c2cccc3cc(-c4cccc5[nH]nc(N)c45)ccc23)ccc1F | enzyme activity | inhibitor |  | 0.1 µM | activity vs control | 95%
Cc1ccc(C(=O)Nc2ccc(CN3CCN(C)CC3)c(C(F)(F)F)c2)cc1C#Cc1cnc2cccnn12 | enzyme activity | inhibitor |  | 23.5 nM | remaining activity | 94%
CN1CC(Oc2cnc(C#N)cc2-c2ccn3nc(NC(=O)C4CC4)cc3c2)C1 | enzyme activity | inhibitor |  | 1 µM | inhibition | 1%
Cn1c2c(c3ccc(Cl)c(Cl)c31)C(C#N)C(C)(C)NC2=O (centres unmarked) | thermal stability |  | DSF | 10 µM | ΔTm | 3.2 °C
COCCOc1nc(-c2ccc(Cl)nc2)nc2c1CN(C(=O)c1ncn3ccccc13)CC2 | cell-free assay |  | competition with immobilised ligand | 0.1 µM | remaining binding | 100%
COc1cc(/C=C/C(=O)CC(=O)/C=C/c2ccc(O)c(OC)c2)ccc1O | enzyme activity | inhibitor |  | 1 µM | activity vs control | 48%
COc1cccc2c(NCc3ccccc3)nc(-n3c(N)nc4ccccc43)nc12 | target engagement in cells | inhibitor | chemoproteomics | 20 mM | inhibition | -12.9%
